# Source: ChEMBL document CHEMBL1123359, “3,4-Dihydro-2-phenyl-2H-pyrano[2,3-b]pyridines with potent antirhinovirus activity” (1986)
# Calls of active or inactive are those of the source. The calls are words filed in the database; no cut-off is given here.
# Columns and labels:
# Human rhinovirus sp. [1] = experiment: Concentration required to reduce Rhino virus type 64 induced plaque formation in HeLa cell culture to 50% of control; assay type: functional; conditions: read-out: ID50 (the source's name)
# In short: (§1)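 HeLa monolayers were grown at 36 °C in Eagle's MEM with Earle's salts, 1% antibiotic and 7-10% heat-inactivated fetal calf serum, with serum cut to 1-2% for maintenance. Plaque reduction cultures were incubated 48-72 h at 33 °C. RV-1A was propagated in HeLa; RV-9 was ATCC VR489.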
# Human rhinovirus sp. [2] = experiment: Concentration required to reduce Rhino virus type 9 induced plaque formation in HeLa cell culture to 50% of control; assay type: functional; conditions: read-out: ID50 (the source's name); in short: as §1
# Human rhinovirus 1A = experiment: Concentration required to reduce Rhino virus type 1A induced plaque formation in HeLa cell culture to 50% of control; assay type: functional; conditions: read-out: ID50 (the source's name); in short: as §1
# HeLa [3] = experiment: Lowest concentration at which the effect on HeLa cell colony formation became apparent.; assay type: functional, Homo sapiens
# In short: (§2)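 The assay scored effects of compound on the growth and morphology of HeLa cell colonies. HeLa stocks were kept in Eagle's MEM with Earle's salts, 1% antibiotic and 7-10% heat-inactivated fetal calf serum at 36 °C. The value is the lowest concentration at which a colony effect became apparent.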
# HeLa [4] = experiment: The cell growth inhibition ( CGI) concentration denotes the lowest concentration at which the effect on HeLa cell colony formation became apparent.; assay type: functional, Homo sapiens; in short: as §2
# HeLa [5] = experiment: Concentration required to reduce Rhino virus type 1A induced plaque formation in HeLa cell culture to 50% of control; The highest concentration tested failed to provide 50% protection.; assay type: functional; conditions: Homo sapiens, read-out: ID50 (the source's name)
# In short: as §1, with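 “VR489. Plaque counts as % of compound-free control were plotted against log concentration, and the 50% point was found by linear regression.” for “VR489.”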
# [6] = Activity against polio type 2; No activity; assay type: functional
# [7] = Activity against mengovirus.; No activity; assay type: functional
# HeLa [8] = experiment: Concentration required to reduce Rhino virus type 9 induced plaque formation in HeLa cell culture to 50% of control; The highest concentration tested failed to provide 50% protection.; assay type: functional; conditions: Homo sapiens, read-out: ID50 (the source's name)
# In short: as §1, with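 “VR489. Plaque counts as % of compound-free control were plotted against log concentration, and the 50% point was found by linear regression.” for “VR489.”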
# HeLa [9] = experiment: Concentration required to reduce Rhino virus type 64 induced plaque formation in HeLa cell culture to 50% of control; The highest concentration tested failed to provide 50% protection.; assay type: functional; conditions: Homo sapiens, read-out: ID50 (the source's name)
SMILES,IC50 (Human rhinovirus sp. [1]) [nM],IC50 (Human rhinovirus sp. [2]) [nM],IC50 (Human rhinovirus 1A) [nM],further results
CCCCSc1cnc2c(c1)CCC(c1ccc(Cl)c(Cl)c1)O2 (stereo unspecified),1390,6300,2830,–
C[S+]([O-])c1cnc2c(c1)CCC(c1ccc(Cl)c(Cl)c1)O2 (stereo unspecified),9,30,260,–
CC1(c2ccc(Cl)c(Cl)c2)CCc2cc(Cl)cnc2O1 (stereo unspecified),400,580,1090,–
Clc1ccc(C2CCc3cc(Cl)cnc3O2)cc1 (stereo unspecified),110,640,700,CGI (HeLa [3]): 35 µM
Clc1cnc2c(c1)CCC(c1ccc(Cl)c(Cl)c1)O2 (stereo unspecified),30,290,60,CGI (HeLa [3]): 16 µM
Brc1cnc2c(c1)CCC(c1ccccc1)O2 (stereo unspecified),3550,4760,410,–
CSc1cnc2c(c1)CCC(c1ccc(Cl)c(Cl)c1)O2 (stereo unspecified),30,150,120,CGI (HeLa [4]): 15 µM
Clc1ccc(C2C=Cc3cc(Cl)cnc3O2)cc1 (stereo unspecified),470,2300,180,CGI (HeLa [4]): 9 µM
CS(=O)(=O)c1cnc2c(c1)CCC(c1ccc(Cl)c(Cl)c1)O2 (stereo unspecified),10,140,470,CGI (HeLa [3]): 56 µM
Clc1ccc(C2C=Cc3cc(Br)cnc3O2)cc1Cl (stereo unspecified),60,110,530,CGI (HeLa [4]): 14 µM
CS(=O)(=O)c1cnc2c(c1)CCC(c1ccccc1)O2 (stereo unspecified),–,–,–,IC50 (HeLa [5]): > 17000 nM
Clc1ccc(C2CCc3cccnc3O2)cc1Cl (stereo unspecified),640,2180,70,–
Clc1ccc(C2CCc3cc(Br)cnc3O2)cc1Cl (stereo unspecified),60,220,30,Activity [6]: inactive; CGI (HeLa [3]): 28 µM; Activity [7]: inactive
Clc1ccc(C2=CCc3cc(Br)cnc3O2)cc1Cl,12900,590,–,IC50 (HeLa [8]): > 14000 nM
CS(=O)(=O)c1cnc2c(c1)CCC(c1ccc(Cl)cc1)O2 (stereo unspecified),250,1420,1420,–
Brc1cnc2c(c1)C=CC(c1ccccc1)O2 (stereo unspecified),–,–,1490,IC50 (HeLa [8]): > 3470 nM; IC50 (HeLa [9]): > 3470 nM
Cc1ccc(C2CCc3cc(Br)cnc3O2)cc1 (stereo unspecified),230,390,70,–
Clc1ccc(C2CCc3cc(Br)cnc3O2)cc1 (stereo unspecified),30,30,30,–
